ChEMBL document CHEMBL3045677, “Sulfonamide-1,2,4-thiadiazole derivatives as antifungal and antibacterial agents: synthesis, biological evaluation, lipophilicity, and conformational studies” (2010)
≈ marks a conversion by molar mass, not a printed value.

Experiments:
Talaromyces funiculosus = test: Antifungal activity against Talaromyces funiculosus ATCC 36839 at 28 degC measured after 72 hr by microdilution method; format: functional; details: ATCC 36839, 72 h
How it was run: (§1)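 Fungi were kept on malt agar at 4 °C. Spores were washed off with sterile 0.85% saline containing 0.1% Tween 80 and adjusted to about 1.0×10⁵ per well. Compounds were dissolved in DMSO (1 mg/ml stock) and serially diluted in malt broth with inoculum in 96-well plates, 72 h at 28 °C, for MIC. MFC came from subculture into fresh broth for a further 72 h at 28 °C.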

Aspergillus flavus = test: Antifungal activity against Aspergillus flavus ATCC 9643 at 28 degC measured after 72 hr by microdilution method; format: functional; details: ATCC 9643, 72 h; how it was run: as §1
Aspergillus fumigatus = test: Antifungal activity against plant isolate Aspergillus fumigatus at 28 degC measured after 72 hr by microdilution method; format: functional; how it was run: as §1
Penicillium ochrochloron = test: Antifungal activity against Penicillium ochrochloron ATCC 9112 at 28 degC measured after 72 hr by microdilution method; format: functional; details: ATCC 9112, 72 h; how it was run: as §1
Aspergillus versicolor = test: Antifungal activity against Aspergillus versicolor ATCC 11730 at 28 degC measured after 72 hr by microdilution method; format: functional; details: ATCC 11730, 72 h; how it was run: as §1
Aspergillus niger = test: Antifungal activity against Aspergillus niger ATCC 6275 at 28 degC measured after 72 hr by microdilution method; format: functional; details: ATCC 6275, 72 h; how it was run: as §1
Trichoderma viride = test: Antifungal activity against Hypocrea rufa IAM 5061 at 28 degC measured after 72 hr by microdilution method; format: functional; details: IAM 5061, 72 h; how it was run: as §1
Fulvia fulva = test: Antifungal activity against Passalora fulva TK5318 at 28 degC measured after 72 hr by microdilution method; format: functional; details: TK5318, 72 h; how it was run: as §1
Salmonella typhimurium [1] = test: Antibacterial activity against Salmonella enterica subsp. enterica serovar Typhimurium ATCC 13311 at […] degC measured after 24 hr by microdilution method; format: functional; details: ATCC 13311, 24 h
How it was run: (§2)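 Bacteria suspended in sterile saline at 1.0×10⁵ CFU/ml and added at 1.0×10⁴ CFU per well to LB broth with compound (1 mg/ml) in 96-well plates. Incubated 24 h at […] °C. MIC was the lowest concentration without visible growth under a binocular microscope. OD 655 nm was read against a blank and a positive control.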

Proteus mirabilis [2] = test: Antibacterial activity against Proteus mirabilis at […] degC measured after 72 hr by microdilution method; format: functional
How it was run: (§3)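 Bactericidal endpoint: after the 24 h broth microdilution (1.0×10⁴ CFU per well, LB broth, […] °C), wells were serially subcultured into plates of fresh broth and incubated a further 72 h. MBC was the lowest concentration with no visible growth, taken as 99.5% killing of the original inoculum.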

Micrococcus flavus [3] = test: Antibacterial activity against Micrococcus flavus ATCC 10240 at […] degC measured after 72 hr by microdilution method; format: functional; details: ATCC 10240, 72 h; how it was run: as §3
Proteus mirabilis [4] = test: Antibacterial activity against Proteus mirabilis at […] degC measured after 24 hr by microdilution method; format: functional; how it was run: as §2
Bacillus cereus [5] = test: Antibacterial activity against clinical isolate Bacillus cereus at […] degC measured after 24 hr by microdilution method; format: functional; how it was run: as §2
Bacillus cereus [6] = test: Antibacterial activity against clinical isolate Bacillus cereus at […] degC measured after 72 hr by microdilution method; format: functional; how it was run: as §3
Staphylococcus aureus [7] = test: Antibacterial activity against Staphylococcus aureus ATCC 6538 at […] degC measured after 24 hr by microdilution method; format: functional; details: ATCC 6538, 24 h; how it was run: as §2
Pseudomonas aeruginosa [8] = test: Antibacterial activity against Pseudomonas aeruginosa ATCC 27853 at […] degC measured after 24 hr by microdilution method; format: functional; details: ATCC 27853, 24 h; how it was run: as §2
Escherichia coli [9] = test: Antibacterial activity against Escherichia coli ATCC 35210 at […] degC measured after 24 hr by microdilution method; format: functional; details: ATCC 35210, 24 h; how it was run: as §2
Pseudomonas aeruginosa [10] = test: Antibacterial activity against Pseudomonas aeruginosa ATCC 27853 at […] degC measured after 72 hr by microdilution method; format: functional; details: ATCC 27853, 72 h; how it was run: as §3
Staphylococcus aureus [11] = test: Antibacterial activity against Staphylococcus aureus ATCC 6538 at […] degC measured after 72 hr by microdilution method; format: functional; details: ATCC 6538, 72 h; how it was run: as §3
Listeria monocytogenes [12] = test: Antibacterial activity against Listeria monocytogenes NCTC 7973 at […] degC measured after 24 hr by microdilution method; format: functional; details: NCTC 7973, 24 h; how it was run: as §2
Salmonella typhimurium [13] = test: Antibacterial activity against Salmonella enterica subsp. enterica serovar TyphimuriumATCC 13311 at […] degC measured after 72 hr by microdilution method; format: functional, Salmonella enterica subsp. enterica serovar Typhimurium; details: ATCC 13311, 72 h; how it was run: as §3
Listeria monocytogenes [14] = test: Antibacterial activity against Listeria monocytogenes NCTC 7973 at […] degC measured after 72 hr by microdilution method; format: functional; details: NCTC 7973, 72 h; how it was run: as §3
Micrococcus flavus [15] = test: Antibacterial activity against Micrococcus flavus ATCC 10240 at […] degC measured after 24 hr by microdilution method; format: functional; details: ATCC 10240, 24 h; how it was run: as §2
Escherichia coli [16] = test: Antibacterial activity against Escherichia coli ATCC 35210 at […] degC measured after 72 hr by microdilution method; format: functional; details: ATCC 35210, 72 h; how it was run: as §3

Compound	MFC (Talaromyces funiculosus) [µM]	MIC (Talaromyces funiculosus) [µM]	MFC (Aspergillus flavus) [µM]	MIC (Aspergillus flavus) [µM]	MFC (Aspergillus fumigatus) [µM]	MIC (Aspergillus fumigatus) [µM]	MFC (Penicillium ochrochloron) [µM]	MIC (Penicillium ochrochloron) [µM]	MFC (Aspergillus versicolor) [µM]	MIC (Aspergillus versicolor) [µM]	MFC (Aspergillus niger) [µM]	MIC (Aspergillus niger) [µM]	MFC (Trichoderma viride) [µM]	MIC (Trichoderma viride) [µM]	MFC (Fulvia fulva) [µM]	MIC (Fulvia fulva) [µM]	MIC (Salmonella typhimurium [1]) [µM]	MBC (Proteus mirabilis [2]) [µM]	MBC (Micrococcus flavus [3]) [µM]	MIC (Proteus mirabilis [4]) [µM]	other results
CC(=O)N1CCN(c2ccc(OCC3COC(Cn4ccnc4)(c4ccc(Cl)cc4Cl)O3)cc2)CC1 (stereo not given) [KETOCONAZOLE]	950 (≈ 505 µg/mL)	380 (≈ 202 µg/mL)	3800 (≈ 2020 µg/mL)	2850 (≈ 1510 µg/mL)	950 (≈ 505 µg/mL)	380 (≈ 202 µg/mL)	3800 (≈ 2020 µg/mL)	3800 (≈ 2020 µg/mL)	950 (≈ 505 µg/mL)	380 (≈ 202 µg/mL)	950 (≈ 505 µg/mL)	380 (≈ 202 µg/mL)	5700 (≈ 3030 µg/mL)	4750 (≈ 2520 µg/mL)	950 (≈ 505 µg/mL)	380 (≈ 202 µg/mL)					
COc1cc(Cc2nnc(Nc3ccc(Cl)cc3)s2)c(S(=O)(=O)N2CCCCC2)cc1OC	39.4 (≈ 20.1 µg/mL)	19.7 (≈ 10 µg/mL)	19.7 (≈ 10 µg/mL)	9.8 (≈ 4.99 µg/mL)	39.4 (≈ 20.1 µg/mL)	19.7 (≈ 10 µg/mL)	39.4 (≈ 20.1 µg/mL)	19.7 (≈ 10 µg/mL)	19.7 (≈ 10 µg/mL)	9.8 (≈ 4.99 µg/mL)	39.4 (≈ 20.1 µg/mL)	19.7 (≈ 10 µg/mL)	19.7 (≈ 10 µg/mL)	9.8 (≈ 4.99 µg/mL)	19.7 (≈ 10 µg/mL)	9.8 (≈ 4.99 µg/mL)	9.8 (≈ 4.99 µg/mL)	78.7 (≈ 40.1 µg/mL)	39.4 (≈ 20.1 µg/mL)	19.7 (≈ 10 µg/mL)	MIC (Bacillus cereus [5]): 9.8 µM (≈ 4.99 µg/mL); MBC (Bacillus cereus [6]): 19.7 µM (≈ 10 µg/mL); MIC (Staphylococcus aureus [7]): 19.7 µM (≈ 10 µg/mL); MIC (Pseudomonas aeruginosa [8]): 9.8 µM (≈ 4.99 µg/mL); MIC (Escherichia coli [9]): 19.7 µM (≈ 10 µg/mL); MBC (Pseudomonas aeruginosa [10]): 19.7 µM (≈ 10 µg/mL); MBC (Staphylococcus aureus [11]): 39.4 µM (≈ 20.1 µg/mL); MIC (Listeria monocytogenes [12]): 39.4 µM (≈ 20.1 µg/mL); MBC (Salmonella typhimurium [13]): 19.7 µM (≈ 10 µg/mL); MBC (Listeria monocytogenes [14]): 78.8 µM (≈ 40.1 µg/mL); MIC (Micrococcus flavus [15]): 19.7 µM (≈ 10 µg/mL); MBC (Escherichia coli [16]): 39.4 µM (≈ 20.1 µg/mL)
COc1cc(Cc2nnc(Nc3ccc(Cl)cc3)s2)c(S(=O)(=O)N(C)C)cc1OC	21.3 (≈ 9.99 µg/mL)	10.7 (≈ 5.02 µg/mL)	42.6 (≈ 20 µg/mL)	10.7 (≈ 5.02 µg/mL)	42.6 (≈ 20 µg/mL)	10.7 (≈ 5.02 µg/mL)	42.6 (≈ 20 µg/mL)	21.3 (≈ 9.99 µg/mL)	42.6 (≈ 20 µg/mL)	10.7 (≈ 5.02 µg/mL)	42.6 (≈ 20 µg/mL)	10.7 (≈ 5.02 µg/mL)	21.3 (≈ 9.99 µg/mL)	10.7 (≈ 5.02 µg/mL)	85.2 (≈ 40 µg/mL)	21.3 (≈ 9.99 µg/mL)	21.3 (≈ 9.99 µg/mL)	42.6 (≈ 20 µg/mL)	42.6 (≈ 20 µg/mL)	21.3 (≈ 9.99 µg/mL)	MIC (Bacillus cereus [5]): 10.7 µM (≈ 5.02 µg/mL); MBC (Bacillus cereus [6]): 21.3 µM (≈ 9.99 µg/mL); MIC (Staphylococcus aureus [7]): 21.3 µM (≈ 9.99 µg/mL); MIC (Pseudomonas aeruginosa [8]): 42.6 µM (≈ 20 µg/mL); MIC (Escherichia coli [9]): 42.6 µM (≈ 20 µg/mL); MBC (Pseudomonas aeruginosa [10]): 85.2 µM (≈ 40 µg/mL); MBC (Staphylococcus aureus [11]): 42.6 µM (≈ 20 µg/mL); MIC (Listeria monocytogenes [12]): 85.2 µM (≈ 40 µg/mL); MBC (Salmonella typhimurium [13]): 42.6 µM (≈ 20 µg/mL); MBC (Listeria monocytogenes [14]): 85.2 µM (≈ 40 µg/mL); MIC (Micrococcus flavus [15]): 21.3 µM (≈ 9.99 µg/mL); MBC (Escherichia coli [16]): 85.2 µM (≈ 40 µg/mL)
